Here are results for three molecules from ChEMBL document CHEMBL4316595, “Synthesis and structure-activity relationship studies of parthenolide derivatives as potential anti-triple negative breast cancer agents” (Eur J Med Chem, 2019).

Structures are written as SMILES. Structures can show the parent of a compound that is named as a salt. Calls of active or inactive are those of the source. The calls are words filed in the database; no cut-off is given here.

As a reminder, the IC50 is the concentration at which inhibition is half-maximal.

The test system of series [1] is MDA-MB-231. In words: Antiproliferative activity against human MDA-MB-231 cells measured after 72 hrs by MTT assay. It is filed as functional, cell-based. As to conditions: MDA-MB-231, 72 h. An outline of the steps:
(§1)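 MTT antiproliferation assay on human breast cancer lines MDA-MB-231, SUM-159, MCF-7 and Bcap-37 and on mouse 4T1 breast cancer cells. IC50 values were taken from the MTT read-out. Adriamycin served as the positive control.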

Series [2] concerns MDA-MB-231. In words: Antiproliferative activity against human MDA-MB-231 cells co-treated with melampomagnolide B at 1:1 molar ratio measured after 72 hrs by MTT assay. Particulars: MDA-MB-231, 72 h. On the technique in general: Tetrazolium dyes change colour on reduction, which living cells bring about.
The test system of a further series is NIH3T3. Nature of the series: Cytotoxicity against mouse 3T3 cells measured after 72 hrs by MTT assay. The series is classed as cell-based. As to conditions: NIH3T3, 72 h. In outline: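 Cytotoxicity was measured by MTT on normal 3T3 mouse embryonic fibroblasts, with IC50 from the MTT read-out.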
A short description of series [3]: Therapeutic index, ratio of IC50 for mouse 3T3 cells to IC50 for mouse 4T1 cells. The series is classed as toxicity. As to conditions: 3T3 cells and 4T1 cells, read-out: Ratio IC50.
Series [4] relates to 4T1. In words: Antiproliferative activity against mouse 4T1 cells measured after 72 hrs by MTT assay. It is filed as functional, cell-based. As to conditions: 4T1, 72 h. An outline of the steps: as §1
The test system of series [5] is SUM-159-PT. In words: Induction of apoptosis in human SUM159 cells assessed as late apoptotic cells at 0.5 uM measured after 48 hrs by Annexin-V APC/propidium iodide staining based flow cytometry (reference value: 1.45%). The series is classed as functional. In outline:
(§2)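 SUM-159 cells were exposed at 0, 0.2 and 0.5 µM, then stained with annexin V/PI and analysed by flow cytometry. Early apoptosis was annexin V+/PI−, late apoptosis annexin V+/PI+, and total apoptosis was the sum of the two.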
Background: A flow cytometer gives signals particle by particle.

Series [6] has as its target Cyclin-dependent kinase 1 (Homo sapiens) (UniProt P06493). In words: Inhibition of CDC2 phosphorylation in human SUM159 cells at 0.1 to 0.2 uM measured after 48 hrs by Western blot analysis. The series is classed as cell-based. (A western blot detects proteins with antibodies after separation by electrophoresis.)
Series [7] deals with SUM-159-PT. Nature of the series: Induction of apoptosis in human SUM159 cells assessed as viable cells at 0.2 uM measured after 48 hrs by Annexin-V APC/propidium iodide staining based flow cytometry (reference value: 95.9%). It is filed as functional. As to conditions: read-out: Activity. An outline of the steps: as §2
The target in series [8] is Serine/threonine-protein kinase Chk2 (Homo sapiens) (UniProt O96017). Nature of the series: Inhibition of Chk2 phosphorylation in human SUM159 cells at 0.1 to 0.2 uM measured after 48 hrs by Western blot analysis. It is filed as cell-based.
In series [9] the test system is SUM-159-PT. Nature of the series: Antiproliferative activity against human SUM159 cells measured after 72 hrs by MTT assay. It is filed as functional, cell-based. In outline:
as §1

In series [10] the target is T1, Serine/threonine-protein kinase Chk1 (Homo sapiens) (UniProt O14757).
T1 sequence (whole entry): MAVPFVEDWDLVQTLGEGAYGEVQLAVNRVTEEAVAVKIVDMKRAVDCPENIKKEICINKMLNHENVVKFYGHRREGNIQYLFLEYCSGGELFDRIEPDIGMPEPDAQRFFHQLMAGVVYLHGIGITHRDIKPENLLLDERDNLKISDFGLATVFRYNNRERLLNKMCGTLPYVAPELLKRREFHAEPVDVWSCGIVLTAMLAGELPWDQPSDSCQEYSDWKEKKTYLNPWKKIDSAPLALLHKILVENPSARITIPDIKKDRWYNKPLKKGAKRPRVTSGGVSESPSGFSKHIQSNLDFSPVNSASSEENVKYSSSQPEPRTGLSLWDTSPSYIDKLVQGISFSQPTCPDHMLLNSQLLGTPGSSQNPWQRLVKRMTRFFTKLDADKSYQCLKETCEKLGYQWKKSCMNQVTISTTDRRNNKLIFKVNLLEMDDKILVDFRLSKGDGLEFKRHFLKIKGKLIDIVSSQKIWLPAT
In words: Inhibition of Chk1 phosphorylation in human SUM159 cells at 0.1 to 0.2 uM measured after 48 hrs by Western blot analysis. It is filed as cell-based.

For series [11], the system named is SUM-159-PT. In words: Induction of apoptosis in human SUM159 cells assessed as necrotic cells at 0.2 uM measured after 48 hrs by Annexin-V APC/propidium iodide staining based flow cytometry (reference value: 0.152%). It is filed as functional. An outline of the steps: as §2
The test system of series [12] is SUM-159-PT. Nature of the series: Induction of apoptosis in human SUM159 cells assessed as early apoptotic cells at 0.2 uM measured after 48 hrs by Annexin-V APC/propidium iodide staining based flow cytometry (reference value: 2.5%). It is filed as functional. In outline: as §2
Series [13] deals with MCF7. In words: Potency index, ratio of parthenolide IC50 to test compound IC50 for human MCF7 cells. The series is classed as functional.
The subject of series [14] is Bcap37. In words: Potency index, ratio of parthenolide IC50 to test compound IC50 for human Bcap37 cells. The series is classed as functional.
Series [15] has as its system SUM-159-PT. Nature of the series: Cell cycle arrest in human SUM159 cells assessed as decrease in G2/M-phase accumulation at […] measured after 48 hrs by propidium iodide staining based flow cytometry. The series is classed as functional. In outline: (§3)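 SUM-159 cells were treated for 48 h. Cell cycle distribution (G1, S, G2/M) was measured by flow cytometry and compared with an untreated control group.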

Series [16] deals with SUM-159-PT. In words: Induction of apoptosis in human SUM159 cells assessed as late apoptotic cells at 0.2 uM measured after 48 hrs by Annexin-V APC/propidium iodide staining based flow cytometry (reference value: 1.45%). It is filed as functional. An outline of the steps: as §2
Series [17] relates to SUM-159-PT. In words: Induction of apoptosis in human SUM159 cells assessed as necrotic cells at 0.5 uM measured after 48 hrs by Annexin-V APC/propidium iodide staining based flow cytometry (reference value: 0.152%). It is filed as functional. An outline of the steps:
as §2

For series [18], the system named is SUM-159-PT. Nature of the series: Cell cycle arrest in human SUM159 cells assessed as up regulation of P27 expression at 0.1 to 0.2 uM measured after 48 hrs by Western blot analysis. The series is classed as functional, cell-based.
Series [19] deals with Bcap37. Nature of the series: Antiproliferative activity against human Bcap37 cells measured after 72 hrs by MTT assay. Particulars: Bcap37, 72 h. The series is classed as functional, cell-based. In outline: as §1
For series [20], the system named is SUM-159-PT. In words: Induction of apoptosis in human SUM159 cells assessed as increase in Bax expression measured after 48 hrs by Western blot analysis. It is filed as functional, cell-based.
Series [21] concerns SUM-159-PT. Nature of the series: Induction of apoptosis in human SUM159 cells assessed as viable cells at 0.5 uM measured after 48 hrs by Annexin-V APC/propidium iodide staining based flow cytometry (reference value: 95.9%). The series is classed as functional. As to conditions: read-out: Activity. In outline:
as §2

In series [22] the test system is SUM-159-PT. Nature of the series: Potency index, ratio of parthenolide IC50 to test compound IC50 for human SUM159 cells. The series is classed as functional.
Series [23] deals with MCF7. Nature of the series: Antiproliferative activity against human MCF7 cells measured after 72 hrs by MTT assay. The series is classed as functional, cell-based. As to conditions: MCF7, 72 h. In outline:
as §1

The subject of series [24] is SUM-159-PT. Nature of the series: Cell cycle arrest in human SUM159 cells assessed as down regulation of CHK1 expression at 0.1 to 0.2 uM measured after 48 hrs by Western blot analysis. It is filed as functional, cell-based.
For series [25], the system named is SUM-159-PT. In words: Induction of apoptosis in human SUM159 cells assessed as early apoptotic cells at 0.5 uM measured after 48 hrs by Annexin-V APC/propidium iodide staining based flow cytometry (reference value: 2.5%). The series is classed as functional. An outline of the steps:
as §2

In series [26] the test system is SUM-159-PT. In words: Induction of apoptosis in human SUM159 cells assessed as increase in cleaved caspase-9 measured after 48 hrs by Western blot analysis. The series is classed as functional, cell-based.
In series [27] the test system is SUM-159-PT. Nature of the series: Cell cycle arrest in human SUM159 cells assessed as decrease in S-phase accumulation measured after 48 hrs by propidium iodide staining based flow cytometry.
The test system of series [28] is SUM-159-PT. In words: Cell cycle arrest in human SUM159 cells assessed as increase in G1-phase accumulation at […] measured after 48 hrs by propidium iodide staining based flow cytometry. It is filed as functional. An outline of the steps: as §3
Series [29] has as its system 4T1. Nature of the series: Potency index, ratio of parthenolide IC50 to test compound IC50 for mouse 4T1 cells. It is filed as functional.
Series [30] deals with MDA-MB-231. Nature of the series: Potency index, ratio of parthenolide IC50 to test compound IC50 for human MDA-MB-231 cells. The series is classed as functional.
Series [31] deals with SUM-159-PT. Nature of the series: Induction of apoptosis in human SUM159 cells assessed as increase in Bim expression measured after 48 hrs by Western blot analysis. The series is classed as functional, cell-based.
Series [32] concerns SUM-159-PT. Nature of the series: Cell cycle arrest in human SUM159 cells assessed as down regulation of CHK2 expression at 0.1 to 0.2 uM measured after 48 hrs by Western blot analysis. It is filed as functional, cell-based.
Series [33] deals with SUM-159-PT. In words: Induction of apoptosis in human SUM159 cells assessed as increase in cytochrome-C release measured after 48 hrs by Western blot analysis. It is filed as functional, cell-based.

Serine/threonine-protein kinase Chk2 (Homo sapiens), sequence (O96017 whole entry): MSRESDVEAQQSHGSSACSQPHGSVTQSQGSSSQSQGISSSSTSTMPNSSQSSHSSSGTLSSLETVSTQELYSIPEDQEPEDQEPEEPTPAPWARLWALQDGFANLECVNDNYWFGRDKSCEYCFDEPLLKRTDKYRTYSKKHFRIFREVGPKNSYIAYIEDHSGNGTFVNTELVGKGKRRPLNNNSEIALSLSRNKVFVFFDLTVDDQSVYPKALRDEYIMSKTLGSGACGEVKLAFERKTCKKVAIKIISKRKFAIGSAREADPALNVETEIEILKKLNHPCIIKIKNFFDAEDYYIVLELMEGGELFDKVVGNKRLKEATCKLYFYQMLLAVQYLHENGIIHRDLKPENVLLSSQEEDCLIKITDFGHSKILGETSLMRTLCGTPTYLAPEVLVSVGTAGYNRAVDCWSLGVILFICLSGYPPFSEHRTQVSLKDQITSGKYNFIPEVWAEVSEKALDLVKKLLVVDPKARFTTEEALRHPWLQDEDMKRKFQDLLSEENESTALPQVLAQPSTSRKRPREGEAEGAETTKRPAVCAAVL
Cyclin-dependent kinase 1 (Homo sapiens), sequence (P06493 whole entry, looked up): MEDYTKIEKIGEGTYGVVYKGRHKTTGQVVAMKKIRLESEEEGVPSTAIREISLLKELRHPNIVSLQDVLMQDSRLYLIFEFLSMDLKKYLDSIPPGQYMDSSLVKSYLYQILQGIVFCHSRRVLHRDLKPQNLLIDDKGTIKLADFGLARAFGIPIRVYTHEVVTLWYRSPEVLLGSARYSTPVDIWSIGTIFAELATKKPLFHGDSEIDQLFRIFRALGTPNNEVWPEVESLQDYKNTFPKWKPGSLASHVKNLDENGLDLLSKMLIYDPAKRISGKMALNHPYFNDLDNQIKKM

Take `COc1cccc(OC)c1/C=C/C(=O)O`: the IC50 with MDA-MB-231 [1] is above 50000 nM; with MDA-MB-231 [2], 3.92 µM.
Take `COc1cccc2c1C(=O)c1c(O)c3c(c(O)c1C2=O)C[C@@](O)(C(=O)CO)C[C@@H]3O[C@H]1C[C@H](N)[C@H](O)[C@H](C)O1` [DOXORUBICIN HYDROCHLORIDE]: the 50% inhibitory concentration (IC50) in the series with NIH3T3 came to 0.36 µM; in the series with MDA-MB-231 [1], 800 nM; with 4T1 [4], 800 nM. Also, the selectivity ratio in series [3] was found to be 0.45.
As to `C=C1C(=O)O[C@H]2[C@H]1CC/C(COC(=O)/C=C/c1c(OC)cccc1OC)=C\CC[C@@]1(C)O[C@@H]21`, the Activity came to 6.07% with SUM-159-PT [5]; 0.029% in the series on SUM-159-PT [11]; 2.93% in the series on SUM-159-PT [12]; 0.79% with SUM-159-PT [16]; 2.04% with SUM-159-PT [17]; 30.5% in the series on SUM-159-PT [25]. For the same molecule, the IC50 in the series on NIH3T3 turned out to be 8.13 µM; in the series on SUM-159-PT [9], 200 nM; with MDA-MB-231 [1] it was 250 nM; with Bcap37 [19] it was 270 nM; in the series on MCF7 [23] it was 230 nM; in the series on 4T1 [4], 220 nM. The inhibition result in series [6], in [8] and in series [10] was “Active” each time. The viability at 0.2 µM in the series on SUM-159-PT [7] amounted to 96.3%. Further, the “Ratio IC50” value in the series on MCF7 [13] is 11.6 - 18.6; with Bcap37 [14], 11.6 - 18.6; in the series on SUM-159-PT [22], 11.6 - 18.6; in the series with 4T1 [29], 11.6 - 18.6; in the series on MDA-MB-231 [30], 14. Moreover, the result with SUM-159-PT [15], with SUM-159-PT [18], in the series on SUM-159-PT [20], with SUM-159-PT [24], with SUM-159-PT [26] and with SUM-159-PT [27] was Active. Besides, the result in the series with SUM-159-PT [28], in the series on SUM-159-PT [31], in the series with SUM-159-PT [32] and in the series on SUM-159-PT [33] was Active. In addition, the selectivity ratio in [3] amounted to 36.9. Further, the viability at 0.5 µM in the series with SUM-159-PT [21] is 61.3%.
